Casp6 inh: human caspase-6 inhibitors, primary screen, biochemical, VEID-R110 fluorescence, single point, set 2; P55212; purified caspase-6, Z-VEID-R110 cleavage fluorescence; inhibition, % at 12.5 µM; hit rate 0.53% among 350,000;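 active = mean inhibition across replicates at least about 35%, with every replicate also reaching that limit, limit read from the data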
Target sequence (P55212 24-179 limits assumed): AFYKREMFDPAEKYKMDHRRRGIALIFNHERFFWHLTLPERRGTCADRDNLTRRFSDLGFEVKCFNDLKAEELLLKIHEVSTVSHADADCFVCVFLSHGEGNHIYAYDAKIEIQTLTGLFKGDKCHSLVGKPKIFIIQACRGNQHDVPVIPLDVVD
Target sequence (P55212 194-293 limits assumed): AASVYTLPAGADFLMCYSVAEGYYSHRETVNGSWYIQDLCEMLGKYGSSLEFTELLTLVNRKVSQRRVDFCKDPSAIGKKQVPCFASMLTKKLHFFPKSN
SIRT5 block: SIRT5 desuccinylase inhibitors, primary screen, biochemical, fluorescence imaging, single point, set 5. Purified SirT5, succinyl-peptide AMC, trypsin-coupled fluorescence. inhibition, % at 15 µM. hit rate 1.1% among 330,000. AID 652115, 2013; in the data active = inhibition above about 15%
Target sequence (Q9NXA8 whole entry, looked up): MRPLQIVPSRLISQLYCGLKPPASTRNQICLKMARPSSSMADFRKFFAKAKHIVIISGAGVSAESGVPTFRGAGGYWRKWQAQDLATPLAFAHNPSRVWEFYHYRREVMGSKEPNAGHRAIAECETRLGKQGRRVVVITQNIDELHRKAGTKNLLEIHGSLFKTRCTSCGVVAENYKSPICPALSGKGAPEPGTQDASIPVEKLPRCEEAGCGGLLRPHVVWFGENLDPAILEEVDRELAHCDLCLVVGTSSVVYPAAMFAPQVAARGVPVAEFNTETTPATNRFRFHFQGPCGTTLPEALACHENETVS
UCH37 DUB inh: inhibitors of human UCH37 deubiquitinase, primary screen, biochemical, Ub-AMC cleavage, fluorescence | inhibition, % (no concentration beside the values) | hit rate 0.33% among 330,000 | purified proteasome/UCH37 | Ubiquitin carboxyl-terminal hydrolase isozyme L5 (Homo sapiens), Q9Y5K5;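 active = mean inhibition over replicate wells above about 20%, limit read from the data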
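Schedule: 30 min plus 25 min, room temperature / Material: human UCH37 within purified proteasomes / Technique: AMC fluorescence intensity at 355/460 nm / Buffer or medium: pH 7.4 Tris-HCl (50 mM) with ovalbumin, ATP-MgCl2, DTT / Controls: wells without proteasome as full block, compound-free enzyme plus substrate as uninhibited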
NSD2 inh: NSD2 histone methyltransferase inhibitors, primary screen, biochemical, AlphaScreen, single concentration, set 2; Histone-lysine N-methyltransferase NSD2 (Homo sapiens), O96028; NSD2 peptide methylation, 120 min; inhibition, % at 12.5 µM; hit rate 0.54% among 310,000; AID 743445, 2014; in the data active = inhibition above about 50%
FGF22 binding: binders of human FGF22 protein, primary screen, FGF22 synaptogenesis inhibitor project, biophysical, thermal shift, single point; Fibroblast growth factor 22 (Homo sapiens), Q9HCT0; recombinant FGF22 thermal shift, SYPRO orange fluorescence; percent of sucrose octasulfate shift, DMSO zero; activity (Tm shift, normalised), % at 9.99 µM; hit rate 1.5% among 340,000;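 active = mean Tm shift, scaled 0 neutral to 100 positive control, at about 1.3% or above, every replicate too, limit read from the data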
Of the large screens only hits and unclear results are named; the others gave an inactive call; ! = a repeat was not active. Hits are enriched below; roughly 2.6% of the tested compounds scored in any of these assays.

C[C@@H]1CN([C@H](C)CO)S(=O)(=O)c2ccc(C#Cc3ccccc3)cc2O[C@H]1CN(C)C(=O)C1CC1	SIRT5 block 15.6 (no result: UCH37 DUB inh, NSD2 inh)
Cc1ccc(S(=O)(=O)N2CCCCC2)cc1C(=O)N(C)CC(=O)Nc1ccc(Cl)c(C(F)(F)F)c1	none
CC(C)CC#Cc1ccc2c(c1)O[C@H](CN(C)C(=O)C1CCCCC1)[C@@H](C)CN([C@@H](C)CO)S2(=O)=O	SIRT5 block 26.9 (no result: UCH37 DUB inh, NSD2 inh)
CO[C@@]1(NC(=O)CSCC#N)C(=O)N2C(C(=O)O)=C(CSc3nnnn3C)CS[C@@H]21	FGF22 binding 1.5 (no result: Casp6 inh, NSD2 inh)
CC(=O)N1[C@@H](CO)[C@@H]2c3ccccc3N(S(=O)(=O)c3ccccc3F)C[C@@H]21	none (no result: UCH37 DUB inh, NSD2 inh)
O=C(C[C@H]1CC[C@H]2[C@@H](COC[C@@H](O)CN2C(=O)Nc2ccc(Cl)cc2)O1)N1CCCCC1	none (no result: UCH37 DUB inh, NSD2 inh)
O=C(Nc1cccnc1)c1cccc(S(=O)(=O)Nc2ccccc2F)c1	none
CCOC(=O)C1CCCN(C2=NC(=O)/C(=C/c3ccc(N(C)C)cc3)S2)C1 (stereo not drawn)	FGF22 binding 1.9
O=C(N[C@H]1CC[C@@H](CCNS(=O)(=O)c2ccc(Cl)cc2)O[C@H]1CO)c1ccccn1	none (no result: UCH37 DUB inh, NSD2 inh)
CC(C)C(NC(=O)c1ccco1)C(=O)OCC(=O)Nc1ccc(C(N)=O)cc1 (stereo not drawn)	FGF22 binding 43.3
O=C(O)c1ccccc1NS(=O)(=O)c1ccc(NN=Cc2cccc(Cl)c2)c([N+](=O)[O-])c1	Casp6 inh 62.4
Cc1ccc(-n2nc(-c3ccco3)cc2C(=O)O)cc1	Casp6 inh 55
CC(C)(C)c1ccc(OCCC(=O)OCC(=O)NC2CCS(=O)(=O)C2)cc1 (stereo not drawn)	FGF22 binding 43
O=C(COC(=O)c1c2c(nc3ccccc13)/C(=C\c1ccco1)CC2)NC1CCCC1	Casp6 inh 43.4
C[C@@H]1CN([C@H](C)CO)C(=O)Cc2cc(NS(=O)(=O)c3ccc(Cl)cc3)ccc2O[C@H]1CN(C)Cc1ccc(Oc2ccccc2)cc1	SIRT5 block 20 (no result: UCH37 DUB inh, NSD2 inh)
O=C(CNCc1ccccc1)NCCCN1CCCC1=O	SIRT5 block 17
O=C(CSCCc1ccccn1)Nc1cccnc1	UCH37 DUB inh 23 (no result: Casp6 inh, SIRT5 block, FGF22 binding)
CCOC(=O)c1c(-c2ccccc2Cl)cn2ccccc12	none (no result: Casp6 inh, SIRT5 block, FGF22 binding)
COc1ccc(OC)c(NC(=O)CSc2nnc(CNC(=O)c3ccco3)o2)c1	none (no result: Casp6 inh, SIRT5 block, NSD2 inh, FGF22 binding)
O=C(NC1=NCCS1)c1cc(-c2ccc(-c3ccccc3)cc2)nc2ccccc12	FGF22 binding 43 (no result: UCH37 DUB inh)
CCc1cccc2c(C(=O)COC(=O)c3ccc([N+](=O)[O-])s3)c[nH]c12	FGF22 binding 44
O=C(O)/C(=C\c1ccc(Cl)c([N+](=O)[O-])c1)c1ccc(S(=O)(=O)N2CCCCC2)s1	none (no result: UCH37 DUB inh)
C[C@H](CO)N1C[C@H](C)[C@@H](CN(C)Cc2ccc(C(F)(F)F)cc2)Oc2ccc(NC(=O)c3ccncc3)cc2C1=O	none (no result: UCH37 DUB inh, NSD2 inh)
COc1ccccc1-c1ccc2c(c1)O[C@@H](CN(C)Cc1ccc3c(c1)OCO3)[C@@H](C)CN([C@@H](C)CO)S2(=O)=O	SIRT5 block 21 (no result: UCH37 DUB inh, NSD2 inh)
COc1cccc(C2Nc3ccc4ccccc4c3C3=C2C(=O)CCC3)c1O (stereo not drawn)	SIRT5 block 22
O=C(C[C@H]1C[C@H]2c3cc(NC(=O)C4CCC4)ccc3O[C@H]2[C@H](CO)O1)NCCN1CCCCC1	SIRT5 block 35 (no result: UCH37 DUB inh, NSD2 inh)
CC(C)(C)NC(=O)c1nn(Cc2ccccc2)c(=O)c2ccccc12	FGF22 binding 43
CC[C@@]1(C(=O)OC)N[C@H](CN(C)C(=O)c2ccc(F)cc2)[C@@H]2C(=O)N(C)C(=O)[C@@H]21	none (no result: Casp6 inh, NSD2 inh)
COC(=O)[C@]1(Cc2ccccc2)N[C@H](CN(C)C(=O)c2ccccc2)[C@@H]2C(=O)N(Cc3ccccc3)C(=O)[C@@H]21	FGF22 binding 43 (no result: UCH37 DUB inh, NSD2 inh)
Cc1ccc(S(=O)(=O)N(C)C[C@H]2OCCCC[C@H](C)Oc3ccc(NS(=O)(=O)c4ccc(F)cc4)cc3C(=O)N([C@H](C)CO)C[C@@H]2C)cc1	SIRT5 block 20 (no result: UCH37 DUB inh, NSD2 inh)
Cc1nn(C)cc1NC(=O)C[C@H]1CC[C@H]2[C@H](COc3ccc(NC(=O)NC(C)C)cc3C(=O)N2C)O1	none (no result: UCH37 DUB inh, NSD2 inh)
COc1ccc(CCNC(=O)CN(c2cc([N+](=O)[O-])ccc2OC)S(C)(=O)=O)cc1	FGF22 binding 43.5
Oc1ccccc1N=Nc1ccccc1O	none
Cc1noc(C)c1S(=O)(=O)Nc1ccc2c(c1)C(=O)N([C@@H](C)CO)C[C@H](C)[C@@H](CN(C)Cc1ccc(C(F)(F)F)cc1)OCCCC[C@H](C)O2	SIRT5 block 24! (no result: UCH37 DUB inh, NSD2 inh)
O=C1CCC(=O)c2ccc3c4c(ccc1c24)CC3	Casp6 inh 92
COc1cc(/C=C/C(=O)OCC(=O)N2CC(=O)Nc3ccccc32)ccc1O	SIRT5 block 15
COCC(=O)N1CC2(C1)[C@H](c1ccccc1)[C@@H](CO)N2C(=O)c1ccccc1	none (no result: UCH37 DUB inh, NSD2 inh)
O=C(O)c1cc(O)c2c(c1)C(=O)c1cccc(O)c1C2=O	Casp6 inh 40, SIRT5 block 18 (no result: UCH37 DUB inh, NSD2 inh)
Cc1ccc(S(=O)(=O)Nc2ccc3c(c2)CC(=O)N([C@@H](C)CO)C[C@@H](C)[C@H](CN(C)S(=O)(=O)c2cn(C)cn2)O3)cc1	none (no result: UCH37 DUB inh, NSD2 inh)
C[C@H](CO)N1C[C@H](C)[C@@H](CN(C)C(=O)Nc2ccc3c(c2)OCO3)Oc2ccc(NS(=O)(=O)c3cn(C)cn3)cc2CC1=O	none (no result: UCH37 DUB inh, NSD2 inh)
CCOc1ccccc1NC(=O)CCS(=O)(=O)c1ccc(OC)cc1	FGF22 binding 44
COc1ccc(S(=O)(=O)N2C[C@H](O)COC[C@@H]3O[C@H](CC(=O)NCc4ccc(Cl)c(Cl)c4)CC[C@H]32)cc1	none (no result: UCH37 DUB inh, NSD2 inh)
Cc1noc(C)c1S(=O)(=O)Nc1ccc2c(c1)C(=O)N([C@@H](C)CO)C[C@H](C)[C@H](CN(C)Cc1ccc(Oc3ccccc3)cc1)O2	none (no result: SIRT5 block, UCH37 DUB inh, NSD2 inh)
Cc1ccc(NC(=S)N(Cc2cccc(Br)c2)CC2CCC(C(=O)O)CC2)cc1 (stereo not drawn)	FGF22 binding 8.2
CCC1(CC)Cc2ccccc2C(=O)N1	none
COCCn1c(SCC(=O)c2ccccc2)nc2c(c1=O)SCC2	FGF22 binding 43
C[C@@H]1CCCCO[C@@H](CN(C)S(=O)(=O)c2ccc(F)cc2)[C@@H](C)CN([C@@H](C)CO)C(=O)c2cc(NC(=O)NC3CCCCC3)ccc2O1	none (no result: UCH37 DUB inh, NSD2 inh)
O=C(c1ccc(F)cc1)N(CC1CCC1)C[C@H]1N[C@@H](CO)[C@H]1c1ccccc1	none (no result: Casp6 inh, UCH37 DUB inh, NSD2 inh)
CC(C)(C)C(=O)Nc1ccc(Sc2ccc([N+](=O)[O-])cc2)cc1	none
CCOc1cc(/C=C2\C(=N)N3N=C(S(C)(=O)=O)SC3=NC2=O)ccc1OCCOc1cccc(OC)c1	Casp6 inh 45, SIRT5 block 17
COC(=O)C1=CN(c2ccc(F)cc2)C=C(C(=O)OC)C1c1ccc([N+](=O)[O-])cc1	none
COc1ccc(CC(=O)Nc2ccccc2Oc2ccccc2)cc1	FGF22 binding 43 (no result: SIRT5 block, UCH37 DUB inh)
CS(=O)(=O)Nc1ccc2c(c1)[C@H]1C[C@H](CC(=O)NCc3ccccc3)O[C@H](CO)[C@H]1O2	SIRT5 block 16 (no result: UCH37 DUB inh, NSD2 inh)

Screening results as filed in PubChem.
